Laboratory results taken from ChEMBL document CHEMBL4145525, “Machine learning prioritizes synthesis of primaquine ureidoamides with high antimalarial activity and attenuated cytotoxicity” (Eur J Med Chem, 2018).

Columns and labels:
Plasmodium falciparum = test: Antiplasmodial activity against erythrocytic stage of Plasmodium falciparum NF54 assessed as reduction in [3H]hypoxanthine incorporation after 48 hrs by liquid scintillation counting method; assay type: functional, organism-based
Summary of the method: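 Asexual blood-stage NF54 grown in hypoxanthine-free RPMI 1640 with HEPES, NaHCO3, neomycin and Albumax, using washed human A+ erythrocytes at 2.5% hematocrit and 0.3% parasitemia. Compounds were made as 10 mg/ml DMSO stocks and run as eleven 3-fold dilutions, 100 to 0.002 µg/ml. Incubation at 37 °C in 4% CO2, 3% O2, 93% N2. After 48 h, 0.5 µCi 3H-hypoxanthine was added for a further 24 h, then harvested and scintillation counted. IC50 by linear interpolation of sigmoidal curves; averages of 2–3 independent experiments.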

L6 = test: Cytotoxicity against rat L6 cells assessed as reduction in cell viability after 70 hrs by Alamar blue assay; assay type: cell-based; conditions: L6, 70 h
Summary of the method: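 L6 rat skeletal myoblasts were plated at 4000 cells/well in RPMI 1640 with L-glutamine and 10% FBS. Eleven 3-fold drug dilutions, 100 to 0.002 µg/ml. After 70 h, Alamar Blue was added for 2 h and fluorescence read (ex 536 nm, em 588 nm). IC50 by linear interpolation from sigmoid dose-inhibition curves.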

[1] = Selectivity index, ratio of IC50 for rat L6 cells to IC50 for erythrocytic stage of Plasmodium falciparum NF54; assay type: toxicity; conditions: read-out: Ratio IC50
Summary of the method: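 Ratio of the L6 cytotoxicity IC50 to the IC50 against P. falciparum NF54.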

NCI-H460 [2] = test: Cytotoxicity against human NCI-H460 cells assessed as growth inhibition after 72 hrs by MTT assay; assay type: cell-based; conditions: NCI-H460, 72 h
Summary of the method: (§1)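 Monolayers grown in DMEM or RPMI-1640 with 10% FBS, 2 mM L-glutamine and penicillin/streptomycin at 37 °C, 5% CO2. Seeded at 2×10^4–4×10^4 cells/well and attached for 24 h. Five serial 10-fold dilutions added, final DMSO <0.2%. MTT read-out at 72 h; percentage growth calculated. IC50 by linear interpolation between concentrations bracketing 50% growth; at least two biological replicates.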

MCF7 [3] = test: Cytotoxicity against human MCF7 cells assessed as growth inhibition after 72 hrs by MTT assay; assay type: cell-based; conditions: MCF7, 72 h; summary of the method: as §1
A2780 = test: Cytotoxicity against human A2780 cells assessed as growth inhibition after 72 hrs by MTT assay; assay type: cell-based; conditions: A2780, 72 h; summary of the method: as §1
NCI-H460 [4] = test: Cytotoxicity against human NCI-H460 cells assessed as growth inhibition at 10 uM cotreated with G6PD inhibitor 6-AN after 72 hrs by MTT assay; assay type: cell-based; conditions: nci-h460, 72 h
Summary of the method: (§2)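 Adherent cells seeded at 2×10^4–4×10^4 cells/well and left 24 h, then treated with compound alone or together with 6-aminonicotinamide (always 10 µM, used to mimic G6PD deficiency). Final DMSO <0.2%. Growth measured by MTT after 72 h and expressed as percentage growth relative to untreated cells.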

MCF7 [5] = test: Cytotoxicity against human MCF7 cells assessed as growth inhibition at 10 uM cotreated with G6PD inhibitor 6-AN after 72 hrs by MTT assay; assay type: cell-based; conditions: mcf7, 72 h; summary of the method: as §2
SW-620 = test: Cytotoxicity against human SW620 cells assessed as growth inhibition after 72 hrs by MTT assay; assay type: cell-based; conditions: SW-620, 72 h; summary of the method: as §1
HCT-116 = test: Cytotoxicity against human HCT116 cells assessed as growth inhibition after 72 hrs by MTT assay; assay type: cell-based; conditions: HCT-116, 72 h
Summary of the method: (§3)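 Cells cultured in DMEM or RPMI-1640 with 10% FBS, 2 mM L-glutamine and antibiotics at 37 °C, 5% CO2. Seeded at 2×10^4–4×10^4 cells/well and attached for 24 h before five serial 10-fold compound dilutions, final DMSO <0.2%. MTT at 72 h. IC50 interpolated between the two concentrations flanking 50% growth inhibition; single experiment.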

HL-60 = test: Cytotoxicity against human HL60 cells assessed as growth inhibition after 72 hrs by MTT assay; assay type: cell-based; conditions: HL-60, 72 h
K562 = test: Cytotoxicity against human K562 cells assessed as growth inhibition after 72 hrs by MTT assay; assay type: cell-based; conditions: K562, 72 h
CAPAN-1 = test: Cytotoxicity against human Capan1 cells assessed as growth inhibition after 72 hrs by MTT assay; assay type: cell-based; conditions: CAPAN-1, 72 h; summary of the method: as §3
[6] = Cytotoxicity against human MCF7 cells assessed as cell growth at 10 uM after 72 hrs by MTT assay relative to control; assay type: cell-based; conditions: read-out: Activity; summary of the method: as §2
[7] = Cytotoxicity against human MCF7 cells assessed as cell growth at 10 uM cotreated with G6PD inhibitor 6-AN after 72 hrs by MTT assay relative to control; assay type: cell-based; summary of the method: as §2
[8] = Safety index, ratio of compound IC50 to primaquine IC50 for rat L6 cells; assay type: ADME, cell-based; conditions: read-out: Ratio IC50

Row | IC50 (Plasmodium falciparum) | Structure (SMILES) | IC50 (L6) | selectivity ratio [1] | IC50 (NCI-H460 [2]) | IC50 (MCF7 [3]) | IC50 (A2780) | growth inhibition (GI) (NCI-H460 [4]) | growth inhibition (GI) (MCF7 [5]) | IC50 (SW-620) | IC50 (HCT-116) | IC50 (HL-60) | IC50 (K562) | IC50 (CAPAN-1) | viability at 72 h, 10 µM [6] | viability at 72 h, 10 µM [7] | selectivity ratio [8]
1 | 1.9 to 2.2 µM | COc1ccc(C(=NNC(=O)NNC(=O)NCCCC(C)Nc2cc(OC)cc3cccnc23)c2ccc(OC)cc2)cc1 (stereo unspecified) | 136 µM | 61.9 | 5 µM | 0.9 to 1 µM | 0.06 µM | Toxic | Toxic |  |  |  |  |  |  |  | 
2 | 1.2 µM | COc1cc(NC(C)CCCNC(=O)NNC(=O)NCCNC(c2ccccc2)(c2ccccc2)c2ccccc2)c2ncccc2c1 (stereo unspecified) | > 100 µM | > 83.3 | 3 µM | 3 µM | 1 µM | Toxic | Toxic |  |  |  |  |  |  |  | 
3 | 2.3 to 2.4 µM | COc1ccc(C(=NNC(=O)NCCCC(C)Nc2cc(OC)cc3cccnc23)c2ccc(OC)cc2)cc1 (stereo unspecified) | > 180 µM | 78.3 | > 100 µM | 2.8 to 3 µM | 1 µM | Toxic | Toxic |  |  |  |  |  |  |  | 
4 | 1.4 µM | COc1cc(NC(C)CCCNC(=O)NC(C(=O)NC(c2ccccc2)c2ccccc2)c2ccc(Cl)cc2)c2ncccc2c1 (stereo unspecified) | > 160 µM | > 114 | > 100 µM | > 100 µM | > 100 µM |  |  | 6 µM | > 100 µM | > 100 µM | > 100 µM | > 100 µM | 80% | 65% | 2.7
5 | 3.4 µM | COc1cc(NC(C)CCCNC(=O)NC(CC(C)C)C(=O)NC(c2ccccc2)c2ccccc2)c2ncccc2c1 (stereo unspecified) | > 170 µM | > 50 | > 100 µM | > 100 µM | 36 µM | Non-Toxic | Non-Toxic | > 100 µM | > 100 µM | > 100 µM | > 100 µM | > 100 µM |  |  | 
6 | 3 µM | COc1cc(NC(C)CCCNC(=O)NC(C(=O)NC(c2ccccc2)c2ccc(Cl)cc2)c2ccccc2)c2ncccc2c1 (stereo unspecified) | > 160 µM | > 53.3 | > 100 µM | > 100 µM | > 100 µM | Non-Toxic | Non-Toxic | > 100 µM | > 100 µM | > 100 µM | > 100 µM | > 100 µM |  |  | 
7 | 1.8 µM | COc1cc(NC(C)CCCNC(=O)NC(C(=O)NC(c2ccccc2)c2ccc(Cl)cc2)c2ccc(Cl)cc2)c2ncccc2c1 (stereo unspecified) | > 150 µM | > 83.3 | > 100 µM | > 100 µM | 14 µM | Non-Toxic |  | > 100 µM | > 100 µM | > 100 µM | > 100 µM | > 100 µM | 93% | 76% | 2.5
8 | 6.5 µM | COc1cc(NC(C)CCCNC(=O)NC(C(=O)N(C)C(c2ccccc2)c2ccccc2)c2ccccc2)c2ncccc2c1 (stereo unspecified) | > 140 µM | > 21.5 | 64 µM | > 100 µM |  |  |  | > 100 µM | > 100 µM | > 100 µM | > 100 µM | > 100 µM |  |  | 

Row | Structure (SMILES) | IC50 (Plasmodium falciparum) | IC50 (L6) | selectivity ratio [1] | IC50 (NCI-H460 [2]) | IC50 (MCF7 [3]) | IC50 (A2780) | growth inhibition (GI) (NCI-H460 [4]) | growth inhibition (GI) (MCF7 [5]) | IC50 (SW-620) | IC50 (HCT-116) | IC50 (HL-60) | IC50 (K562) | IC50 (CAPAN-1) | viability at 72 h, 10 µM [6] | viability at 72 h, 10 µM [7] | selectivity ratio [8]
9 | COc1cc(NC(C)CCCN)c2ncccc2c1 (stereo unspecified) [PRIMAQUINE PHOSPHATE] | 1.5 µM | 59.5 µM | 39.7 | 10 µM | 5 µM | 5 µM |  |  | 14 µM | 44.2 µM | 11.4 µM | 12 µM | 14.2 µM | 25% |  | 
